The source of these data is ChEMBL document CHEMBL5661985, “In silico design of novel probes for the atypical opioid receptor MRGPRX2” (Nat Chem Biol, 2017).

The target in test [1] is T1, Mitogen-activated protein kinase 8 (Homo sapiens, UniProt P45983). The test can be described thus: Inhibition of JNK1 (unknown origin) by Kinome scan method.
The target of test [2] is T2, Mas-related G-protein coupled receptor member X2 (Homo sapiens, UniProt Q96LB1).
T2 sequence (Q96LB1 whole entry): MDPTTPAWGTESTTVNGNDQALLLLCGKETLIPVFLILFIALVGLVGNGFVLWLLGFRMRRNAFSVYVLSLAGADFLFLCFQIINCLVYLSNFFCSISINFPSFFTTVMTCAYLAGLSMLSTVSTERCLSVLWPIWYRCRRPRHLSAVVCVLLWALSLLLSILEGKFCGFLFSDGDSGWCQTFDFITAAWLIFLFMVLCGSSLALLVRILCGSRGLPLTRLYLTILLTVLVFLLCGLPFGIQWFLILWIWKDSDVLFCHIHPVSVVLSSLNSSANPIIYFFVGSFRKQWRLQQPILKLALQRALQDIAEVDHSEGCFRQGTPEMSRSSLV
The test can be described thus: Agonist activity at MRGPRX2 (unknown origin) expressed in HTLA cells assessed as induction of beta-arrestin 2 recruitment incubated for 18 to 24 hrs by PRESTO-Tango assay. The format is functional, cell-based. As to conditions: read-out: EC50. A general note: Arrestin recruitment assays detect the binding of arrestin to an activated receptor.

Test [3] addresses T3, Tyrosine-protein kinase BTK (Homo sapiens, UniProt Q06187). Put plainly: Inhibition of BTK (unknown origin) by Kinome scan method.
Test [4] addresses T4, Mas-related G-protein coupled receptor member X2 (Homo sapiens) (UniProt Q96LB1).
T4 sequence (whole entry): T2 sequence (Q96LB1 whole entry)
The test can be described thus: Agonist activity at MRGPRX2 (unknown origin) expressed in HTLA cells assessed as induction of beta-arrestin 2 recruitment <10 uM incubated for 18 to 24 hrs by PRESTO-Tango assay. The format is functional, cell-based. The note with it: filed as agonist, time 18-24 hrs. Summed up: (§1)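 β-arrestin2 recruitment by PRESTO-Tango: HTLA cells transiently transfected (calcium phosphate) with codon-optimized MRGPRX2-Tango (WT or point mutant) or MRGPRB2-Tango, plated next day 20,000 cells/well on poly-L-lysine; drug in HBSS/20 mM HEPES/0.3% BSA pH 7.4 for 18–24 h; Bright-Glo luminescence (RLU); curves n=3 in triplicate, mutants n=4 in triplicate.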

Test [5] has as its target T1, Mitogen-activated protein kinase 8. The test can be described thus: Binding affinity to JNK1 (unknown origin) assessed dissociation constant by Kinome scan method.
Test [6] addresses T5, Mitogen-activated protein kinase 10 (Homo sapiens, UniProt P53779). Put plainly: Inhibition of JNK3 (unknown origin) by Kinome scan method.
For test [7], the target named is T5, Mitogen-activated protein kinase 10. The test can be described thus: Binding affinity to JNK3 (unknown origin) assessed dissociation constant by Kinome scan method.
Test [8] has as its target T3, Tyrosine-protein kinase BTK. Put plainly: Binding affinity to BTK (unknown origin) assessed dissociation constant by Kinome scan method.
In test [9] the target is T4, Mas-related G-protein coupled receptor member X2 (Homo sapiens). The test can be described thus: Agonist activity at MRGPRX2 receptor in human LAD2 cells assessed as increase in intracellular calcium release by FLIPR assay. The format is functional, cell-based. The note with it: filed as agonist. A digest of the protocol: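 LAD2 human mast cells seeded 50,000/well in Tyrode's buffer with calcium dye, 1 h before drug; 10 s baseline, drug added, fluorescence followed 120 s; expressed as fold calcium release over baseline; n=3 in triplicate.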
In general terms: Calcium flux is commonly read through the fluorescence of an indicator in the cells.

Test [10] has the same target. The test can be described thus: Agonist activity at N-terminal Flag-tagged human MRGPRX2 receptor expressed in tetracycline-induced FLP-IN/T-REX 293 cells assessed as increase in intracellular calcium release < 10 uM by FLIPR assay. The note with it: filed as agonist. The format is functional, cell-based. Summed up:
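FLIPR calcium: FLP-IN/T-REX HEK-293-T stable line with N-terminal FLAG codon-optimized receptor, induced 24 h with 1 μg/mL tetracycline in 1% dialyzed FBS (uninduced cells as control); FLIPR calcium dye plus 2.5 mM probenecid 1 h 37°C; 10 s baseline, then drug in HBSS/20 mM HEPES/probenecid pH 7.4, 16-point curve 10 μM to 0.003 nM; fluorescence 120 s; fold over basal, n=3 triplicate.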

For test [11] the target is unchanged. Put plainly: Agonist activity at MRGPRX2 (unknown origin) expressed in HTLA cells assessed as induction of beta-arrestin 2 recruitment at 10 uM incubated for 18 to 24 hrs by PRESTO-Tango assay. The note with it: filed as agonist, time 18-24 hrs. The format is functional, cell-based. A digest of the protocol: as §1

The source made the active and inactive calls. No cut-off for these calls is given here.

T5 sequence (P53779 whole entry): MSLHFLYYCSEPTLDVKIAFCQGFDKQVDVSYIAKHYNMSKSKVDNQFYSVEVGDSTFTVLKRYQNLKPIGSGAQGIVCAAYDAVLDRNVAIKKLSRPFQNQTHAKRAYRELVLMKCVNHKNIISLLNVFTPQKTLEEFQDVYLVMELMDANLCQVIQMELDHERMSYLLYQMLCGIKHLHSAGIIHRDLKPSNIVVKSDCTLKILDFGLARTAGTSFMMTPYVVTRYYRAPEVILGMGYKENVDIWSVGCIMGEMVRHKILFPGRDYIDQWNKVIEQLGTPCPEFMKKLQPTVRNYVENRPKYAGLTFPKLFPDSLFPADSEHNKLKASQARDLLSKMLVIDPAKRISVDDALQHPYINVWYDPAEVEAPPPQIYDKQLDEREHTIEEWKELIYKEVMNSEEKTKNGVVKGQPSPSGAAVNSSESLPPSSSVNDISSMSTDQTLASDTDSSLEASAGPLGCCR
T3 sequence (Q06187 whole entry): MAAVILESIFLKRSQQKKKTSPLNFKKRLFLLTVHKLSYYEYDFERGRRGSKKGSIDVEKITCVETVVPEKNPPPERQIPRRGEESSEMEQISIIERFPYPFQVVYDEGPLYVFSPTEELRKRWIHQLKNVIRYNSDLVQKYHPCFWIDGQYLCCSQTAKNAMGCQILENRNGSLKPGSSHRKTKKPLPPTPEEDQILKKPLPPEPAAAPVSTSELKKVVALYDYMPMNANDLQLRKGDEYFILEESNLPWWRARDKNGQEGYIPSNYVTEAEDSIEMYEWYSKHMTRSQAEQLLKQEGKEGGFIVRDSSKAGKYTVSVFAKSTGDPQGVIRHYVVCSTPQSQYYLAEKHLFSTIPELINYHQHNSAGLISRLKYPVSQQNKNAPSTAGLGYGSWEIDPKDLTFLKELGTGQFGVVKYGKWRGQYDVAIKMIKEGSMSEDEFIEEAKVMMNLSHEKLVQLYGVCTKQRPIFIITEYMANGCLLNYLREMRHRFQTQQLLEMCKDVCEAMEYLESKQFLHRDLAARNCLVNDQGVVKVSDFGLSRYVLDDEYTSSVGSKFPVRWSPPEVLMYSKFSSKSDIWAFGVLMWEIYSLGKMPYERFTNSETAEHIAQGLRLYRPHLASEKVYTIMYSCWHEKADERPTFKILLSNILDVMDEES
T1 sequence (P45983 whole entry): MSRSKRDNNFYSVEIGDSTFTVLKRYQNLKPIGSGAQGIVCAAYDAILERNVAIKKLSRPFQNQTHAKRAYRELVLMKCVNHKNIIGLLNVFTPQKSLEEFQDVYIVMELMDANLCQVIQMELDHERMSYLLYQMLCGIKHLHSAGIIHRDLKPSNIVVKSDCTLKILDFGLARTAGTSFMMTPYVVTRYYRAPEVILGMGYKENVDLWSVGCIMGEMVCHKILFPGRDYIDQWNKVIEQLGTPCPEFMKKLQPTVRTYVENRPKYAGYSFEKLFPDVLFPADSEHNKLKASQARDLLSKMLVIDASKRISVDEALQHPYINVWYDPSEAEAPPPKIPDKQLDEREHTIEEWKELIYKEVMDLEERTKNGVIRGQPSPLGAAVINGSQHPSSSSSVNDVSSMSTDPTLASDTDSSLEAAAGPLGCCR

For orientation: IC50 means the concentration that inhibits the measured activity by half. A high value points to lower potency. The EC50 is the concentration at which the effect is half-maximal. As a reminder, the Kd is the equilibrium constant for the complex coming apart. A lower Kd goes with tighter binding. In the case of `Cc1cc2nc(-c3ccccc3)cc(N3CCC(N(C)C)C3)n2n1` (stereo unspecified), the IC50 in [1], in [3] and in test [6] was 20 µM throughout. Further, the EC50 in test [2] amounted to 3 µM. The outcome in test [4], in test [9], in [10] and in [11] was Active. For the same compound, the Kd is 19 µM in test [5], over 30 µM in [7] and 27 µM in test [8].
